# Experimental data from publication PMC6469250 (Annals of Clinical and Translational Neurology, 2019).
# Like-named read-outs stand apart in the source and are kept apart here.
# What was measured:
# hLTP = details: cited from earlier work
# [1] = humans; cited from earlier work
# [2] = cited from earlier work
# [3] = Pharmacokinetics in mice: total plasma and brain concentrations by LC-MS; format: in vivo; details: male, C57BL/6J, mouse
# KCa3.1 [4] = details: read-out: IC50 for KCa3.1 inhibition; cited from earlier work
# KCa3.1 [5] = target: KCa3.1 (Mus musculus, UniProt O89109); assay: Whole-cell patch-clamp on AβO-activated cultured primary microglia; format: cell-based; details: AβO 100 nmol/L 24 h, senicapoc 1 μmol/L (Fig. 7A)
# KCa3.1 (Mus musculus, UniProt O89109), sequence (O89109 whole entry): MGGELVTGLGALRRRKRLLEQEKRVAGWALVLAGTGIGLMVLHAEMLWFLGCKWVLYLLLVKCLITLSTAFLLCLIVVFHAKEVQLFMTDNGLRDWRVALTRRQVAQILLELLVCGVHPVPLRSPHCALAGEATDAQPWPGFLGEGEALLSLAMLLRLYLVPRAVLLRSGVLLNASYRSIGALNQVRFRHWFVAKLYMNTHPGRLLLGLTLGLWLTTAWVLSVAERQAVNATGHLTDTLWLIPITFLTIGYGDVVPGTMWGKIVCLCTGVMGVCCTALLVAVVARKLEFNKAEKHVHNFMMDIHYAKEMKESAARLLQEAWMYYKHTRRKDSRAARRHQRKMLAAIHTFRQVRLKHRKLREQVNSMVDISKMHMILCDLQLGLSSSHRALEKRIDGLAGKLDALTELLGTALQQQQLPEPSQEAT
# Summary of the method: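 Whole-cell patch-clamp was done on cultured primary microglia after 24 h AβO (100 nmol/L) with test compound or vehicle. An aspartate-based internal solution was used. KCa3.1 conductance was taken from the slope of the TRAM-34-sensitive KCa current between −80 and −75 mV.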
# primary microglia = assay: AβO-induced proinflammatory activation of cultured primary microglia; format: cell-based, mouse
# Summary of the method: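 Primary microglia came from mixed glia cultures and were exposed to AβO (100 nmol/L) for 24 h with test compound or vehicle. For qPCR, RNA was kit-extracted and analysed by the 2‑ΔΔCt method with Actb as reference. For p38MAPK, cells were lysed in Triton/SDS buffer with protease and phosphatase inhibitors, then immunoblotted with anti-phospho-p38MAPK and anti-p38MAPK (1:1000).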
# 5xFAD mice [6] = assay: hLTP in hippocampal slices from treated 5xFAD mice; format: in vivo; details: senicapoc diet for three months; to the level of Wt mice (Fig. 8F and G)
# Summary of the method: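 5xFAD and Wt littermates aged six months were fed test compound-medicated (2400 ppm) or control diet for three months. Hippocampal slices then received high-frequency stimulation. The read-out was mean percent change in fEPSP slope from baseline, averaged 50–60 min after HFS, from 8–12 slices of 5–6 mice per group. Data are mean ± SE; two-way ANOVA with Bonferroni.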
# [7] = cited from earlier work; remark: listed apart in the source
# 5xFAD mice [8] = assay: Memory tasks: novel object recognition and step-through passive avoidance; format: in vivo; details: 5xFAD mice at 9 months of age; no significant memory deficits in 5xFAD/control diet mice
# [9] = Pharmacokinetics in rats: total plasma and brain concentrations by LC-MS; format: in vivo; details: oral gavage 50 mg/kg, rats (Fig. 6D)
# 5xFAD mice [10] = assay: qPCR of acutely isolated microglia after three months of senicapoc diet; format: in vivo
# Summary of the method: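 Six-month-old 5xFAD and Wt littermates were fed 2400 ppm test compound or control diet ad lib for three months (n = 9/group). Microglia were acutely isolated with anti-CD11b magnetic beads. RNA was extracted, reverse-transcribed and pre-amplified. Pro-inflammatory and M2-like transcripts (Arg1, CD206, […], IGF-1) were quantified by 2‑ΔΔCt against Actb. Groups were compared by two-way ANOVA with Bonferroni.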
# 5xFAD mice [11] = format: in vivo
# Summary of the method: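 Six-month-old 5xFAD and Wt littermates got 2400 ppm test compound or control diet for three months (n = 9/group). Frozen 20 μm sections were stained overnight at 4°C with anti-Iba-1, CD68 or CD11b (1:200), Alexa secondaries (1:700) and FSB (400 nmol/L) for plaques. KCa3.1 was detected with APC064 or P4997 (1:3000); microglial co-localisation used three images per mouse. Imaging and analysis were blinded.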
compound,measurement,setting,value
CN(C)c1ccc(O)c2c1C[C@H]1C[C@H]3[C@H](N(C)C)C(O)=C(C(N)=O)C(=O)[C@@]3(O)C(O)=C1C2=O [minocycline],hLTP disruption by Aβ,hLTP,prevent the hLTP disruption
NC(=O)C(c1ccccc1)(c1ccc(F)cc1)c1ccc(F)cc1 [senicapoc],half-life,[1],~ 7 day
same,hemolysis and hemoglobin levels,[2]; Phase-2 clinical trial,reduced hemolysis and increased hemoglobin levels
same,primary clinical end-point: reduction in the rate of vaso-occlusive pain crisis,[2]; Phase-3,failed to achieve its primary clinical end‐point
same,safety and tolerability in humans,[2]; Phase-3 clinical trial for sickle cell anemia,safe and well‐tolerated
same,concentration at 1 h,"[3]; brain, ip, 50 mg/kg",43 ± 8 µM
same,half-life,[3]; plasma,~1 h
same,IC50,KCa3.1 [4],11 nM
same,AβO-induced microglial KCa3.1 currents,KCa3.1 [5],block
same,AβO-induced microglial proliferation,"primary microglia; AβO 100 nmol/L 24 h, senicapoc 1 μmol/L if not otherwise indicated (Fig. 7B)",block
same,AβO-induced production of NO,"primary microglia; AβO 100 nmol/L 24 h, senicapoc 1 μmol/L if not otherwise indicated (Fig. 7E)",block
same,"AβO-induced expression of microglial activation mediators IL-1β, IL-6 and iNOS","primary microglia; AβO 100 nmol/L 24 h, senicapoc 1 μmol/L, qPCR (Fig. 7C)",block
same,AβO-induced activation of p38MAPK,"primary microglia; AβO 100 nmol/L, senicapoc 1 μmol/L, Western blotting (Fig. 7D)",block
same,reduced induction of hLTP in 5xFAD mice,5xFAD mice [6],rectified
same,protein binding,[7],95%
same,cognitive benefit,5xFAD mice [8],could not be demonstrated
same,oral availability,[9],roughly 60%
same,"expressions of proinflammatory modulators IL-1β, TNF-α, IL-6, and iNOS (qPCR)",5xFAD mice [10]; medicated diet for three months (Fig. 8C),significantly reduced
same,markers typical of an M2-like phenotype (qPCR),5xFAD mice [10]; medicated diet for three months (Fig. S5),no changes
same,number of microglia expressing KCa3.1,5xFAD mice [11]; medicated diet for three months (Fig. 8B),significantly reduced
same,reduction of CD11b immunoreactivity,"5xFAD mice [11]; medicated diet for three months, P < 0.001 (Fig. 8A)",45%
